From ChEMBL document CHEMBL3259802, “Anticonvulsant evaluation of clubbed indole-1,2,4-triazine derivatives: a synthetic approach” (Eur J Med Chem, 2014)
Activity calls are given as the source filed them. The calls are words filed in the database; no cut-off is given here.

What was measured:
[1] = system: Mus musculus; experiment: Anticonvulsant activity in Swiss albino mouse assessed as protection against maximal electroshock-induced seizures at 100 mg/kg, po administered 60 mins prior to maximal electroshock exposure by MES test; assay type: functional
In short: (§1)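 Mice (n=6/group) dosed orally at 100 mg/kg in 0.5% sodium carboxymethylcellulose 60 min before maximal electroshock (150 mA, 0.2 s, corneal electrodes). Duration of hind limb tonic extension noted; abolition scored as protection (% protected). Vehicle controls; mean ± SEM, one-way ANOVA followed by Dunnett's method.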

[2] = system: Mus musculus; experiment: Anticonvulsant activity in ip dosed Swiss albino mouse assessed as protection against maximal electroshock-induced tonic-clonic seizure spread measured after 0.5 hrs by MES test; assay type: functional; settings: read-out: MED
In short: (§2)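 Swiss albino mice pre-screened 24 h earlier with 50 mA, 60 Hz, 0.2 s corneal shock; saline drop in eyes. Compounds in 0.5% sodium carboxymethylcellulose given i.p. at 30, 100 and 300 mg/kg; MES applied after 0.5 h and 4 h. Protection = abolition of hind limb tonic extensor component in half or more of four mice.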

[3] = system: Mus musculus; experiment: Anticonvulsant activity in ip dosed Swiss albino mouse assessed as protection against maximal electroshock-induced tonic-clonic seizure spread measured after 4 hrs by MES test; assay type: functional; settings: read-out: MED; in short: as §2
[4] = system: Mus musculus; experiment: Anticonvulsant activity in ip dosed Swiss albino mouse assessed as protection against pentylenetetrazole-induced seizures after 0.5 hrs; assay type: functional; settings: read-out: MED
In short: (§3)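 Compounds in 0.5% sodium carboxymethylcellulose injected i.p. at 30, 100, 300 mg/kg (four mice per dose); at 0.5 h or 4 h, pentylenetetrazol 70 mg/kg given s.c. as 0.5% solution in posterior midline. Observation 30 min; absence of clonic spasm in half or more of animals scored as protection.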

[5] = system: Mus musculus; experiment: Anticonvulsant activity in ip dosed Swiss albino mouse assessed as protection against pentylenetetrazole-induced seizures after 4 hrs; assay type: functional; settings: read-out: MED; in short: as §3
[6] = system: Mus musculus; experiment: Neurotoxicity in Swiss albino mouse assessed as minimal motor impairment at 300 mg/kg, ip after 0.5 hrs by rotarod test; assay type: toxicity, organism-based; parameters: dose 300 mg/kg, route intraperitoneal; settings: in vivo
In short: (§4)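 Rotarod minimal motor impairment: mice trained on 3.2 cm rod at 10 rpm; i.p. doses of 30, 100 and 300 mg/kg, four mice each, tested at 0.5 h and 4 h. Neurotoxicity = failure to stay on rod at least 1 min in each of three trials.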

[7] = system: Mus musculus; experiment: Neurotoxicity in Swiss albino mouse assessed as minimal motor impairment at 300 mg/kg, ip after 4 hrs by rotarod test; assay type: toxicity, organism-based; parameters: dose 300 mg/kg, route intraperitoneal; settings: in vivo; in short: as §4
[8] = system: Mus musculus; experiment: Anticonvulsant activity in Swiss albino mouse assessed as time duration of hind limb tonic extenstion at 100 mg/kg, po administered 60 mins prior to maximal electroshock exposure by MES test (reference value: 16.20 +/- 0.50 secs); assay type: functional, Hindlimb; in short: as §1
[9] = system: Mus musculus; experiment: Neurotoxicity in Swiss albino mouse assessed as motor impairment at 100 mg/kg, po by rotarod test; assay type: toxicity, organism-based; parameters: dose 100 mg/kg, route oral; settings: in vivo
In short: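 Mice trained on rotarod (3.2 cm, 10 rpm) received 100 mg/kg orally in 0.5% sodium carboxymethylcellulose; neurotoxicity scored as percentage of animals failing to keep equilibrium on rod for 60 s.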

[10] = system: Mus musculus; experiment: Anticonvulsant activity in ip dosed Swiss albino mouse assessed as protection against maximal electroshock-induced seizure measured at the time of peak effect during phase 2 trials by MES test; assay type: functional
In short: (§5)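 Phase II quantitation: groups of six mice given a range of i.p. doses until at least three points fell within 10–90% seizure protection (MES or scPTZ) or rotarod neurotoxicity, tested at time of peak effect.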

[11] = Neurotoxicity in ip dosed Swiss albino mouse measured during phase 2 trials by rotarod test; assay type: toxicity, organism-based; settings: in vivo; in short: as §5
[12] = system: Rattus norvegicus; experiment: Increase in GABA level in Wistar rat whole brain at 100 mg/kg, ip after 2 hrs measured per 100 mg of tissue (reference value: 46.8 +/- 6.03 ug); assay type: functional; settings: route intraperitoneal
In short: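 Adult Wistar rats, six per group, given 100 mg/kg i.p. (clobazam 30 mg/kg p.o. reference); decapitated 2 h later, whole brains put into ice-cold 80% ethanol and GABA determined enzymatically in tissue extracts. Mean ± SEM; Student's t test versus control.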

[13] = system: Rattus norvegicus; experiment: Increase in GABA level in Wistar rat whole brain at 30 mg/kg, po for 7 days measured at 4 hrs after last drug dose per 100 mg of tissue (reference value: 49.2 +/- 3.01 ug); assay type: functional
[14] = system: Mus musculus; experiment: Anticonvulsant activity in Swiss albino mouse assessed as protection against maximal electroshock-induced tonic-clonic seizure spread measured at 300 mg/kg, ip after 0.5 hrs by MES test; assay type: functional, organism-based; parameters: dose 300 mg/kg
In short: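 Groups of four mice, screened 24 h beforehand with corneal shock (50 mA, 60 Hz, 0.2 s), saline drop in each eye. Test doses of 30, 100 or 300 mg/kg ip were suspended in 0.5% sodium carboxymethylcellulose. The shock was applied 0.5 h and 4.0 h after dosing. Protection: abolition of hind-limb tonic extension in half or more of the animals.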

[15] = system: Mus musculus; experiment: Anticonvulsant activity in Swiss albino mouse assessed as protection against maximal electroshock-induced tonic-clonic seizure spread measured at 300 mg/kg, ip after 4 hrs by MES test; assay type: functional, organism-based; parameters: dose 300 mg/kg; in short: as §2
[16] = system: Mus musculus; experiment: Anticonvulsant activity in ip dosed Swiss albino mouse assessed as protection against pentylenetetrazole-induced seizure measured at the time of peak effect during phase 2 trials; assay type: functional; in short: as §5
[17] = system: Rattus norvegicus; experiment: Increase in GABA level in Wistar rat whole brain at 30 mg/kg, po after 2 hrs measured per 100 mg of tissue (reference value: 46.8 +/- 6.03 ug); assay type: functional
[18] = system: Mus musculus; experiment: Anticonvulsant activity in Swiss albino mouse assessed as protection against pentylenetetrazole-induced seizures at 300 mg/kg, ip after 0.5 hrs; assay type: functional, organism-based; parameters: dose 300 mg/kg; in short: as §3
[19] = system: Mus musculus; experiment: Anticonvulsant activity in Swiss albino mouse assessed as protection against PTZ-induced seizure at 200 mg/kg, po administered 60 mins prior to pentylenetetrazole challenge; assay type: functional
[20] = system: Mus musculus; experiment: Anticonvulsant activity in Swiss albino mouse assessed as seizure latency to onset of clonus at 100 mg/kg, po administered 60 mins prior to pentylenetetrazole challenge (reference value: 1.54 +/- 0.90 mins); assay type: functional
[21] = system: Mus musculus; experiment: Anticonvulsant activity in Swiss albino mouse assessed as protection against PTZ-induced seizure at 100 mg/kg, po administered 60 mins prior to pentylenetetrazole challenge; assay type: functional
[22] = organism: Mus musculus; experiment: Protective index, ratio of TD50 for Swiss albino mouse to ED50 for anticonvulsant activity in PTZ-treated Swiss albino mouse
[23] = Displacement of [3H]BTX-B from neurotoxin site 2 of voltage-gated sodium channel in rat cerebral cortex synaptoneurosomes by scintillation counting analysis; assay type: tissue-based
[24] = organism: Rattus norvegicus; experiment: Displacement of [3H]BTX-B from neurotoxin site 2 of voltage-gated sodium channel in rat cerebral cortex synaptoneurosomes at 100 uM by scintillation counting analysis; assay type: tissue-based
[25] = system: Mus musculus; experiment: Neurotoxicity in Swiss albino mouse assessed as minimal motor impairment at 100 mg/kg, ip after 0.5 hrs by rotarod test; assay type: toxicity, organism-based; parameters: dose 100 mg/kg, route intraperitoneal; settings: in vivo; in short: as §4
[26] = system: Mus musculus; experiment: Neurotoxicity in Swiss albino mouse assessed as minimal motor impairment at 100 mg/kg, ip after 4 hrs by rotarod test; assay type: toxicity, organism-based; parameters: dose 100 mg/kg, route intraperitoneal; settings: in vivo; in short: as §4
[27] = system: Mus musculus; experiment: Anticonvulsant activity in Swiss albino mouse assessed as decrease in time duration of hind limb tonic extenstion at 30 mg/kg, po administered 60 mins prior to maximal electroshock exposure by MES test; assay type: functional, organism-based; parameters: dose 30 mg/kg; settings: Hindlimb
[28] = system: Mus musculus; experiment: Anticonvulsant activity in Swiss albino mouse assessed as protection against maximal electroshock-induced seizures at 30 mg/kg, po administered 60 mins prior to maximal electroshock exposure by MES test; assay type: functional

NC(=O)c1c(-c2ccccc2)n(C2=NNC(=S)NC2N)c2ccc([N+](=O)[O-])cc12 (configuration not stated)
Activity [1]: 50% | minimal effective dose [2]: 30 mg/kg | minimal effective dose [3]: 30 mg/kg | minimal effective dose [4]: 300 mg/kg | minimal effective dose [5]: 300 mg/kg | Activity [6]: Non-toxic | Activity [7]: Non-toxic | Time [8]: 12.7 s | Activity [9]: Non-toxic | ED50 [10]: 24 mg/kg | TD50 [11]: 125 mg/kg | Activity [12]: 85.4 µg | Activity [13]: 88.4 µg

CCC1(C)CC(=O)NC1=O (configuration not stated) [ETHOSUXIMIDE]
Activity [14]: inactive | Activity [15]: inactive | minimal effective dose [4]: 100 mg/kg | minimal effective dose [5]: 300 mg/kg | ED50 [10]: > 1000 mg/kg | ED50 [16]: 130 mg/kg

CN1C(=O)CC(=O)N(c2ccccc2)c2cc(Cl)ccc21 [CLOBAZAM]
Activity [13]: 110 µg | Activity [17]: 101 µg

NC1NC(=S)NN=C1n1c(-c2ccccc2)c(S(N)(=O)=O)c2cc(F)ccc21 (configuration not stated)
TD50 [11]: 225 mg/kg

NC1NC(=S)NN=C1n1c(-c2ccccc2)c(C(=O)O)c2cc(C(F)(F)F)ccc21 (configuration not stated)
TD50 [11]: 100 mg/kg

CC(=O)c1c(-c2ccccc2)n(C2=NNC(=S)NC2N)c2ccc(C(F)(F)F)cc12 (configuration not stated)
Activity [1]: 33.3% | minimal effective dose [2]: 30 mg/kg | minimal effective dose [3]: 30 mg/kg | Activity [18]: inactive | minimal effective dose [5]: 300 mg/kg | Activity [6]: Non-toxic | Activity [7]: Non-toxic | Time [8]: 13.5 s | ED50 [10]: 40 mg/kg | TD50 [11]: 95 mg/kg | Activity [12]: 75.4 µg | Activity [13]: 79.1 µg

CCCC(CCC)C(=O)[O-].[Na+] [VALPROATE SODIUM]
Activity [19]: 100% | Activity [9]: Non-toxic

NC1NC(=S)NN=C1n1c(-c2ccccc2)c(S(N)(=O)=O)c2cc(Cl)ccc21 (configuration not stated)
TD50 [11]: 185 mg/kg

NC1NC(=S)NN=C1n1c(-c2ccccc2)c(C(=O)O)c2cc([N+](=O)[O-])ccc21 (configuration not stated)
TD50 [11]: 180 mg/kg

CC(=O)c1c(-c2ccccc2)n(C2=NNC(=S)NC2N)c2ccc(F)cc12 (configuration not stated)
Activity [1]: 100% | minimal effective dose [2]: 30 mg/kg | minimal effective dose [3]: 30 mg/kg | minimal effective dose [4]: 100 mg/kg | minimal effective dose [5]: 100 mg/kg | Activity [6]: Non-toxic | Activity [7]: Non-toxic | Time [8]: 5.4 s | Time [20]: 9.8 min | Activity [21]: 83.3% | Activity [9]: Non-toxic | ED50 [10]: 7 mg/kg | TD50 [11]: 290 mg/kg | ED50 [16]: 68 mg/kg | Ratio TD50/ED50 [22]: 3.39 | Activity [12]: 93.5 µg | Activity [13]: 110 µg | IC50 [23]: 108 µM | inhibition [24]: 50.4%

O=C1NC(=O)C(c2ccccc2)(c2ccccc2)N1 [PHENYTOIN]
Activity [25]: Non-toxic | minimal effective dose [2]: 30 mg/kg | minimal effective dose [3]: 30 mg/kg | Activity [26]: Non-toxic | inhibition [27]: Active | Activity [28]: 100% | Activity [9]: Non-toxic | IC50 [23]: 126 µM | inhibition [24]: 49.6%
